According to ChEMBL document CHEMBL4699419, “Antileishmanial assessment of isoxazole derivatives against L. donovani” (RSC Med Chem, 2020):
Calls of active or inactive are those of the source. No cut-off for these calls is given here.

Experiments:
Leishmania donovani [1] = experiment: Antileishmanial activity against late log phase promastigote stage of Leishmania donovani MHOM/IN/80/Dd8 harboring luciferase reporter gene incubated for 72 hrs by Steady-Glo luminescence assay; type: functional, organism-based; conditions: Leishmania donovani, MHOM/IN/80/Dd8, 72 h; read-out: IC50
Method in brief: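 Luciferase-transfected promastigotes kept at 25 ± 1 °C in medium 199 + 10% heat-inactivated FCS + G418 (20 μg ml–1). Late-log cells (5 × 10^5 per well) grown 72 h with graded compound concentrations from DMSO, DMSO dilution controls. Aliquot mixed 1:1 with Steady-Glo, luminescence (RLU) read; % inhibition vs control. IC50 by Probit regression, three independent experiments.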

[2] = Selectivity index, ratio of CC50 for mouse J774.A1 cells to IC50 for amastigote form of Leishmania donovani MHOM/IN/80/Dd8; type: toxicity; conditions: read-out: Ratio CC50/IC50
Method in brief: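 Macrophages infected at a 1:10 ratio with stationary promastigotes, then treated 72 h at 37 °C; luminescence read with Steady-Glo. IC50 values from probit analysis.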

Leishmania donovani [3] = experiment: Antileishmanial activity against Leishmania donovani amastigotes infected in golden hamster assessed as reduction in parasite burden in spleen at 50 mg/kg, ip initiated after 2 days of pre-treatment biopsy administered for 5 days and measured on day 7 by giemsa staining based assay relative to control; type: functional; conditions: for inhibition in vivo at 50 mg/kg: 168 h, time 7 day; for inhibition: time 7.0 day
Method in brief: (§1)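 Male inbred golden hamsters, 40–45 g, infected with L. donovani. Animals with +1 infection on pre-treatment spleen biopsy randomized, five per group. Intraperitoneal dosing in a vehicle of 10% Tween-80/ethanol (70:30) in ddH2O, 10% final, began 2 days after biopsy and ran 5 consecutive days; vehicle-only controls. Giemsa-stained spleen biopsies taken on day 7 or 28; percentage inhibition computed from initial, treated and untreated-control amastigote counts.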

Leishmania donovani [4] = experiment: Antileishmanial activity against Leishmania donovani amastigotes infected in golden hamster assessed as reduction in parasite burden in spleen at 50 mg/kg, ip initiated after 2 days of pre-treatment biopsy administered for 5 days and measured on day 28 by giemsa staining based assay relative to control; type: functional; conditions: for inhibition in vivo at 50 mg/kg: 672 h, time 28 day; for inhibition: time 28.0 day; method in brief: as §1
[5] = Cytotoxicity against mouse J774A1 cells assessed as reduction in cell viability incubated for 48 hrs by MTT assay; type: cell-based, J774.A1
Method in brief: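 J774A.1 macrophages, 0.2 × 10^6 per well, incubated overnight at 37 °C in 5% CO2, then exposed to compounds in DMSO for 48 h, with DMSO dilutions as controls. Viability read by MTT formazan at 600 nm. CC50 = 50% viability reduction versus medium-only cells, from probit regression; three independent experiments.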

Leishmania donovani [6] = experiment: Antileishmanial activity against Leishmania donovani MHOM/IN/80/Dd8 promastigotes harboring luciferase reporter gene infected in mouse J774 cells assessed as inhibition of amastigote growth incubated for 72 hrs by Steady-Glo luminescence assay; type: functional, organism-based; conditions: Leishmania donovani, MHOM/IN/80/Dd8, J774, 72 h; read-out: IC50
Method in brief: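 J774A.1 mouse macrophages (2 × 10^5 per well, RPMI-1640 + 10% FCS, 37 °C CO2) infected after 24 h with stationary-phase luciferase-transgenic promastigotes at 1:10 macrophage:parasite; compounds in complete medium for 72 h at 37 °C. Medium swapped for PBS, Steady-Glo added, luminescence read; % inhibition vs untreated control RLU. IC50 by Probit log dose/response regression, three independent experiments.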

Leishmania amazonensis [7] = experiment: Antileishmanial activity against intracellular amastigote stage of Leishmania amazonensis; type: functional, organism-based
Leishmania amazonensis [8] = experiment: Antileishmanial activity against promastigote form of Leishmania amazonensis; type: functional, organism-based
[9] = MRT in golden hamster at 100 mg/kg, po measured upto 24 hrs by LC/MS-MS analysis; type: ADME, organism-based, Mesocricetus auratus; conditions: in vivo
Method in brief: (§2)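 Male Syrian hamsters, three per group; single oral dose of 100 mg kg–1 as a suspension in 0.5% sodium carboxymethylcellulose. Plasma concentrations followed over 24 h by LC–MS/MS with electrospray ionization. Parameters derived by non-compartmental analysis; mean ± SD of n = 3.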

[10] = Tmax in golden hamster at 100 mg/kg, po measured upto 24 hrs by LC/MS-MS analysis; type: ADME, organism-based, Mesocricetus auratus; conditions: in vivo; method in brief: as §2
Leishmania donovani [11] = experiment: Antileishmanial activity against Leishmania donovani amastigotes infected in golden hamster assessed as reduction in parasite burden in spleen at 100 mg/kg, po initiated after 2 days of pre-treatment biopsy administered for 5 days and measured on day 28 by giemsa staining based assay relative to control; type: functional; conditions: 672 h, time 28 day
Method in brief: (§3)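 Male inbred golden hamsters, 40–45 g, infected with L. donovani. Animals with +1 infection on pre-treatment spleen biopsy (5–15 amastigotes/100 spleen cell nuclei) randomized, five per group. Oral dosing in 5% carboxymethyl cellulose vehicle began 2 days after biopsy and ran 5 consecutive days; vehicle-only infected controls. Giemsa-stained spleen biopsies taken on day 7 or 28 after the last dose; PI = 100 – [ANAT × 100/(INAT × TIUC)].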

[12] = Half life in golden hamster at 100 mg/kg, po measured upto 24 hrs by LC/MS-MS analysis; type: ADME, organism-based, Mesocricetus auratus; conditions: in vivo; method in brief: as §2
[13] = Cmax in golden hamster at 100 mg/kg, po measured upto 24 hrs by LC/MS-MS analysis; type: ADME, organism-based, Mesocricetus auratus; parameters: route oral, dose 100 mg/kg, time <=24; conditions: in vivo; method in brief: as §2
[14] = Drug metabolism in golden hamster at 100 mg/kg, po measured upto 24 hrs by LC/MS-MS analysis; type: ADME, organism-based, Mesocricetus auratus; conditions: in vivo
[15] = AUC (0 to infinity) in golden hamster at 100 mg/kg, po measured upto 24 hrs by LC/MS-MS analysis; type: ADME, organism-based, Mesocricetus auratus; parameters: route oral, dose 100 mg/kg, time <=24; conditions: in vivo; method in brief: as §2
Leishmania donovani [16] = experiment: Antileishmanial activity against Leishmania donovani amastigotes infected in golden hamster assessed as reduction in parasite burden in spleen at 100 mg/kg, po initiated after 2 days of pre-treatment biopsy administered for 5 days and measured on day 7 by giemsa staining based assay relative to control; type: functional; conditions: 168 h, time 7 day; method in brief: as §3
Leishmania amazonensis [17] = experiment: Antileishmanial activity against intracellular amastigote stage of Leishmania amazonensis (IFLA/BR/1967/PH8 strain) assessed as reduction in parasite viability incubated for 24 hrs by Neubauer chamber cell counting method; type: functional, organism-based; conditions: IFLA/BR/1967/PH8, 24 h
Leishmania amazonensis [18] = experiment: Antileishmanial activity against promastigote form of Leishmania amazonensis (IFLA/BR/1967/PH8 strain) assessed as reduction in parasite viability incubated for 72 hrs by MTT assay; type: functional, organism-based; conditions: IFLA/BR/1967/PH8, 72 h
Leishmania donovani [19] = experiment: Antileishmanial activity against Leishmania donovani amastigotes infected in golden hamster assessed as reduction in parasite burden in spleen at 30 mg/kg, po initiated after 2 days of pre-treatment biopsy administered for 5 days and measured on day 28 by giemsa staining based assay relative to control; type: functional; conditions: 672 h, time 28 day; method in brief: as §3
Leishmania donovani [20] = experiment: Antileishmanial activity against Leishmania donovani amastigotes infected in golden hamster assessed as reduction in parasite burden in spleen at 30 mg/kg, po initiated after 2 days of pre-treatment biopsy administered for 5 days and measured on day 7 by giemsa staining based assay relative to control; type: functional; conditions: 168 h, time 7 day; method in brief: as §3

Compound	IC50 (Leishmania donovani [1]) [µM]	selectivity ratio [2]	inhibition in vivo at 50 mg/kg (Leishmania donovani [3]) [%]	inhibition in vivo at 50 mg/kg (Leishmania donovani [4]) [%]	CC50 at 48 h [5] [µM]	IC50 (Leishmania donovani [6]) [µM]	also measured
COC(=O)c1c(NCc2ccc(Cl)cc2)noc1-c1cc2c(cc1[N+](=O)[O-])OCO2	15.5	7	13.5	2.08	33	4.59	
COC(=O)c1c(NCCNc2ccnc3cc(Cl)ccc23)noc1-c1ccc([N+](=O)[O-])cc1	1.87	4.16			3.79	0.91	inhibition (Leishmania donovani [3]): inactive; inhibition (Leishmania donovani [4]): inactive
COc1cc(-c2cc(-c3cc(OC)c(OC)c(OC)c3)on2)cc(OC)c1OC							IC50 (Leishmania amazonensis [7]): 2.9 µM; IC50 (Leishmania amazonensis [8]): 18.3 µM
COC(=O)c1c(NCc2ccc(C(C)(C)C)cc2)noc1-c1cc2c(cc1[N+](=O)[O-])OCO2	2.14	14	71.1	28.6	7.49	0.54	MRT [9]: 9.53 h; Tmax [10]: 3 h; inhibition in vivo at 100 mg/kg (Leishmania donovani [11]): 12.7%; half-life [12]: 3.78 h; Cmax [13]: 15.4 ng/mL; Drug metabolism [14]: Metabolite_Detected; AUC(0-inf) [15]: 149 ng·h/mL; inhibition in vivo at 100 mg/kg (Leishmania donovani [16]): 69.5%
COC(=O)c1c(NCCNc2ccnc3cc(Cl)ccc23)noc1-c1ccc(Cl)cc1Cl	1.86	4.05	19.3		3.45	0.85	inhibition (Leishmania donovani [4]): inactive
COC(=O)c1c([N+](=O)[O-])noc1-c1ccc(Cl)cc1Cl	1.82	4.49	39.5	29	19.7	4.38	
COC(=O)c1c(NCc2ccc(OC)cc2OC)noc1-c1ccc(Cl)cc1Cl	8.34	6	50.9	38	32.1	5.48	
COc1cc(-c2cc(-c3ccc4c(c3)OCO4)no2)cc(OC)c1OC							IC50 (Leishmania amazonensis [7]): 2.9 µM; IC50 (Leishmania amazonensis [8]): 18.3 µM
COC(=O)c1c(NCc2ccc(Cl)cc2)noc1-c1ccc(Cl)cc1Cl	14.1	56.6	29.2		176	3.1	inhibition (Leishmania donovani [4]): inactive
COC(=O)c1c(NCc2ccccc2)noc1-c1ccc([N+](=O)[O-])cc1	3.9	6.16	44	75.2	85.4	13.8	
COC(=O)c1c(NCCCCNc2ccnc3cc(Cl)ccc23)noc1-c1cc2c(cc1[N+](=O)[O-])OCO2	4.5	7.97	20	4.38	67.7	8.49	
O=[N+]([O-])c1ccc(-c2cc(-c3ccc(CCl)cc3)on2)o1							IC50 (Leishmania amazonensis [17]): 0.6 µM; IC50 (Leishmania amazonensis [18]): 3.5 µM
COC(=O)c1c(NCCCNc2ccnc3cc(Cl)ccc23)noc1-c1ccc(Cl)cc1Cl	3.82	9.67	62	9.23	31.1	3.21	
CCCCCCCCCCCCCCCCOP(=O)([O-])OCC[N+](C)(C)C [MILTEFOSINE]	2.52	5.76			53.3	9.25	inhibition in vivo at 30 mg/kg (Leishmania donovani [19]): 98.4%; inhibition in vivo at 30 mg/kg (Leishmania donovani [20]): 97.3%
COC(=O)c1c([N+](=O)[O-])noc1-c1ccccc1F	2.87	2.19	36			16.1	inhibition (Leishmania donovani [4]): inactive
COC(=O)c1c(NCCCCNc2ccnc3cc(Cl)ccc23)noc1-c1ccccc1[N+](=O)[O-]	1.95	8.99			77.7	8.63	inhibition (Leishmania donovani [3]): inactive; inhibition (Leishmania donovani [4]): inactive
COC(=O)c1c([N+](=O)[O-])noc1-c1cc2c(cc1[N+](=O)[O-])OCO2	0.67	6.51	36	71.2	113	17.4	inhibition in vivo at 100 mg/kg (Leishmania donovani [11]): 66%; inhibition in vivo at 100 mg/kg (Leishmania donovani [16]): 48.4%
